Consider 4 compounds from ChEMBL document CHEMBL1649230, “Aryl rhodanines specifically inhibit staphylococcal and enterococcal biofilm formation” (Antimicrob Agents Chemother, 2009).

Activity calls are given as the source filed them. The rule behind the calls is not given here.

Assay [1] concerns Staphylococcus aureus. Nature of the assay: Antimicrobial activity against community acquired methicillin-resistant Staphylococcus aureus isolate 33548 assessed as inhibition of bacterial biofilm after 18 hrs by broth microdilution method. It is filed as functional. An outline of the steps: (§1)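 Biofilm MBIC on tissue culture-treated polystyrene 96-well plates. Twofold dilutions, 0.2 to 100 μM final, with 2% DMSO final. Inoculum was an overnight culture diluted 1:100 (~5 × 10^6 cells/well) in 0.5× TSB plus 1% glucose, grown 18 h at 37°C. Wells washed, heat-fixed 60°C 60 min, stained with 0.06% crystal violet, OD600 read. MBIC is the lowest concentration giving ≥80% inhibition versus untreated; geometric mean of ≥3 experiments.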
Background: In broth dilution the organism is exposed to a series of concentrations in liquid medium.

The test system of assay [2] is Enterococcus faecalis. Description: Antimicrobial activity against vancomycin-resistant Enterococcus faecalis isolate F317 on medical grade silicone disk assessed as inhibition of bacterial biofilm after 18 hrs by broth microdilution method. It is filed as functional. The method, boiled down:
(§2)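 Medical-grade silicone disks glued to 24-well plate bottoms. Compound added to a 1:100 overnight-culture inoculum (0.5× TSB, 1% glucose) at 2% DMSO final; ≥3 wells each, ~18 h at 37°C. Washed with water, heat-fixed 60°C 60 min, stained with 0.06% crystal violet, eluted with 30% acetic acid, OD600 read. Repeated ≥3 times.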

Assay [3] relates to Enterococcus faecalis. Description: Antimicrobial activity against vancomycin-resistant Enterococcus faecalis isolate F217 assessed as inhibition of bacterial biofilm after 18 hrs by broth microdilution method. Type of assay: functional. The method, boiled down: as §1
Assay [4] deals with Staphylococcus aureus. Nature of the assay: Antimicrobial activity against community acquired methicillin-resistant Staphylococcus aureus isolate 35392 assessed as inhibition of bacterial biofilm after 18 hrs by broth microdilution method. Type of assay: functional. The method, boiled down: as §1
For assay [5], the system named is Enterococcus faecalis. Description: Antimicrobial activity against Enterococcus faecalis ATCC 51299 on medical grade silicone disk assessed as inhibition of bacterial biofilm after 18 hrs by broth microdilution method. It is filed as functional.
In assay [6] the test system is Staphylococcus aureus. Description: Antimicrobial activity against community acquired methicillin-resistant Staphylococcus aureus isolate 27687 assessed as inhibition of bacterial biofilm after 18 hrs by broth microdilution method. Type of assay: functional. The method, boiled down:
as §1

Assay [7] has as its system Staphylococcus aureus. Description: Antimicrobial activity against Staphylococcus aureus ATCC 35556 assessed as inhibition of primary adhesion of bacterial biofilm to polystyrene surface under static condition pretreated with compound MBIC for 30 mins measured after 30 mins by fluorescence emission using BaclLight Live Dead stain. Type of assay: functional. An outline of the steps:
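PBS suspension of mid-log S. aureus ATCC 35556 exposed to compound in tubes for 30 min at 37°C. Cells centrifuged to remove free compound and resuspended in PBS at the original density. They were then placed on tissue culture-treated polystyrene for 30 min at 37°C. Wells washed, BacLight Live/Dead fluorescence read (ex 485, em 530 nm). Fraction adherent calculated versus untreated.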

Assay [8] deals with Staphylococcus aureus. Nature of the assay: Antimicrobial activity against Staphylococcus aureus ATCC 35556 assessed as inhibition of primary adhesion of bacterial biofilm to silicone disk surface under static condition at 4 times MBIC after 30 mins by fluorescence emission using BaclLight Live Dead stain. It is filed as functional, organism-based. An outline of the steps:
(§3)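 Mid-log S. aureus ATCC 35556 (OD600 0.5) grown in TSB at 37°C, washed, resuspended in PBS. Compound added (0× to 8× MBIC, 2% DMSO). Suspension placed on tissue culture-treated polystyrene or PVC 96-well plates (eight wells per level) or silicone disks in 24-well plates (three wells). Incubated 30 min at 37°C, then washed. BacLight Live/Dead fluorescence read (ex 485, em 530 nm). Result given as fraction adherent versus untreated.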

Assay [9] concerns Staphylococcus aureus. Description: Antimicrobial activity against Staphylococcus aureus ATCC 35556 assessed as inhibition of primary adhesion of bacterial biofilm to polystyrene surface under static condition at MBIC after 30 mins by fluorescence emission using BaclLight Live Dead stain. It is filed as functional, organism-based. The method, boiled down: as §3
The subject of assay [10] is Staphylococcus aureus. Description: Antimicrobial activity against Staphylococcus aureus ATCC 35556 assessed as inhibition of primary adhesion of bacterial biofilm to PVC surface under static condition at MBIC after 30 mins by fluorescence emission using BaclLight Live Dead stain. It is filed as functional, organism-based. An outline of the steps:
as §3

In assay [11] the test system is Enterococcus faecalis. Description: Antimicrobial activity against vancomycin-resistant Enterococcus faecalis isolate F177 assessed as inhibition of bacterial biofilm after 18 hrs by broth microdilution method. It is filed as functional. An outline of the steps:
as §1

For assay [12], the system named is Staphylococcus aureus. Nature of the assay: Antimicrobial activity against Staphylococcus aureus ATCC 35556 assessed as inhibition of primary adhesion of bacterial biofilm to PVC surface under static condition at 4 times MBIC after 30 mins by fluorescence emission using BaclLight Live Dead stain. It is filed as functional, organism-based. An outline of the steps: as §3

Assay [13] deals with Staphylococcus aureus. Nature of the assay: Antimicrobial activity against Staphylococcus aureus ATCC 35556 assessed as inhibition of primary adhesion of bacterial biofilm to silicone disk under static condition at MBIC after 30 mins by fluorescence emission using BaclLight Live Dead stain. It is filed as functional, organism-based. The method, boiled down:
as §3

In assay [14] the test system is Staphylococcus aureus. Description: Antimicrobial activity against Staphylococcus aureus ATCC 35556 assessed as effect on protein synthesis at 30 ug/ml. Type of assay: functional, organism-based.
For assay [15], the system named is Staphylococcus aureus. Description: Antimicrobial activity against Staphylococcus aureus ATCC 35556 assessed as inhibition of primary adhesion of bacterial biofilm to polystyrene surface under static condition at 0.5 times MBIC after 30 mins by fluorescence emission using BaclLight Live Dead stain. Type of assay: functional, organism-based. The method, boiled down: as §3

For assay [16], the system named is Staphylococcus aureus. Nature of the assay: Antimicrobial activity against Staphylococcus aureus ATCC 35556 assessed as effect on protein synthesis at 15 ug/ml. It is filed as functional, organism-based.
Assay [17] relates to Staphylococcus aureus. Description: Antimicrobial activity against Staphylococcus aureus ATCC 35556 assessed as inhibition of primary adhesion of bacterial biofilm to silicone disk at MBIC after 30 mins by fluorescence emission using BaclLight Live Dead stain.
For assay [18], the system named is Staphylococcus aureus. Nature of the assay: Inhibition of […] of Staphylococcus aureus ATCC 35556 assessed as level of beta-galactosidase activity at 8 times MBIC by Miller assay. Type of assay: functional, organism-based. The method, boiled down:
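Stationary-phase autolysis used ATCC 35556 carrying pAJ22, inoculated 1:100 from overnight culture into TSB with 6 μg chloramphenicol/ml and varying compound. Cultures were shaken at 250 rpm, 37°C, for 96 h, sampling OD600 and cell-free supernatants over time. Released β-galactosidase in supernatants was assayed with o-nitrophenyl-β-d-galactopyranoside and reported in Miller units.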

The subject of assay [19] is Staphylococcus aureus. Nature of the assay: Effect on PNAG synthesis in Staphylococcus aureus ATCC 35556 by dot blot Western analysis. Type of assay: functional, organism-based. An outline of the steps:
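PNAG extracts were made from S. aureus ATCC 35556 grown with compound at 0× to 8× MBIC. Extracts were serially diluted 1:4, spotted onto nitrocellulose and probed with WGA-HRP, detected by chemiluminescent substrate on film. A PNAG-defective Δica::Tc strain extract served as the specificity control.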

Assay [20] has as its system Staphylococcus aureus. Nature of the assay: Antimicrobial activity against Staphylococcus aureus ATCC 35556 assessed as inhibition of bacterial biofilm formation at 4 times MBIC measured after 4 hrs. It is filed as functional, organism-based.
In assay [21] the test system is Staphylococcus aureus. Description: Antimicrobial activity against Staphylococcus aureus ATCC 35556 on medical grade silicone disk assessed as inhibition of bacterial biofilm after 18 hrs by broth microdilution method. Type of assay: functional, organism-based.
In assay [22] the test system is Staphylococcus aureus. Description: Antimicrobial activity against community acquired methicillin-resistant Staphylococcus aureus isolate 43349 assessed as inhibition of bacterial biofilm after 18 hrs by broth microdilution method. Type of assay: functional. The method, boiled down:
as §1

The subject of assay [23] is Staphylococcus aureus. Nature of the assay: Antimicrobial activity against Staphylococcus aureus ATCC 35556 assessed as inhibition of bacterial biofilm formation at 4 times MBIC measured after 6 hrs. It is filed as functional, organism-based.
The subject of assay [24] is Staphylococcus aureus. Description: Antimicrobial activity against Staphylococcus aureus ATCC 35556 assessed as inhibition of primary adhesion of bacterial biofilm to silicone disk surface under shaking condition at 4 times MBIC after 30 mins by fluorescence emission using BaclLight Live Dead stain. Type of assay: functional, organism-based.
The test system of assay [25] is Staphylococcus epidermidis. Nature of the assay: Antimicrobial activity against Staphylococcus epidermidis ATCC 35984 on medical grade silicone disk assessed as inhibition of bacterial biofilm after 18 hrs by broth microdilution method. Type of assay: functional. An outline of the steps: as §2

Turning to `CCOc1cc(/C=C2\SC(=S)N(c3cccc(F)c3)C2=O)ccc1O`, the MBIC in the assay with Staphylococcus aureus [1] amounted to 35.4 µM; with Enterococcus faecalis [3] it was 29.7 µM. The MBIC90 entry with Enterococcus faecalis [2] is recorded as “>=100 uM”.

Consider `C=CCOc1cc(/C=C2\SC(=S)N(c3ccc(F)cc3)C2=O)ccc1O`, for which the figures for the MBIC in the assay on Staphylococcus aureus [1], in the assay on Staphylococcus aureus [4] and with Staphylococcus aureus [6] were 31.5 µM, 39.7 µM and 50 µM, respectively. Also, the MBIC90 in the assay with Enterococcus faecalis [5] was determined as 100 µM.

`CCOc1cc(/C=C2\SC(=S)N(c3cccnc3)C2=O)ccc1O`: the “inhibition (INH)” value in the assay with Staphylococcus aureus [7] is recorded as “>=80%”. Besides, the inhibition result with Staphylococcus aureus [8], in the assay on Staphylococcus aureus [9], in the assay on Staphylococcus aureus [10], in the assay on Staphylococcus aureus [12], in the assay with Staphylococcus aureus [13] and in the assay with Staphylococcus aureus [15] was “Active” each time. For the same compound, the MBIC in the assay on Enterococcus faecalis [11] was 19.8 µM; in the assay with Staphylococcus aureus [4], 25 µM. The inhibition result in the assay on Staphylococcus aureus [14] and in the assay on Staphylococcus aureus [16] was “inactive” throughout.

For the compound `CCOc1cc(/C=C2\SC(=S)N(c3ccc(F)cc3)C2=O)ccc1O`, in the assay with Staphylococcus aureus [7], the “inhibition (INH)” value is “>=80%”. For the same compound, the inhibition result with Staphylococcus aureus [17], in the assay with Staphylococcus aureus [8], in the assay on Staphylococcus aureus [9], in the assay with Staphylococcus aureus [10], in the assay on Staphylococcus aureus [20] and in the assay with Staphylococcus aureus [12] was “Active” throughout. The inhibition result in the assay with Staphylococcus aureus [13], in the assay on Staphylococcus aureus [15], in the assay on Staphylococcus aureus [23] and in the assay with Staphylococcus aureus [24] was “Active” throughout. Also, the results for the MBIC90 entry (in the assay on Enterococcus faecalis [2]; in assay [25]) were “>=100 uM” and 42 µM, respectively. Moreover, the inhibition entry with Staphylococcus aureus [18], in the assay on Staphylococcus aureus [19], with Staphylococcus aureus [14] and in the assay on Staphylococcus aureus [16] was “inactive” throughout. In addition, the Activity result in the assay on Staphylococcus aureus [21] was “Dose-dependent effect”. The values for the MBIC in the assay with Staphylococcus aureus [22] and in the assay on Enterococcus faecalis [3] were 35.4 µM and 12.5 µM, respectively.
